# From PubChem BioAssay
# Activity calls are given as the source filed them.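 How the source made its calls, unless noted: active means GFP response above 150% of the DMSO level; inconclusive means fewer than 70 events counted for a yeast strain; inactive means the rest.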
# Columns and labels:
# [1] = hit retest on RPL19A-GFP reporter strain – cell-based, S. cerevisiae, flow cytometry, cherry picks, mother/daughter gates, confirmation (AID 2270;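 active means GFP response below 50% of the DMSO control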); conditions: 3 h, at 10 µM, stronger effect = lower value, 100 = same GFP as DMSO wells
# [2] = yeast TOR pathway reporter LAP4-GFP change – cell-based, cherry picks, flow cytometry, mother/daughter gates, confirmation (AID 2271;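 active means GFP response above 150% of the DMSO control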;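 further: ratio of sample to DMSO plate mean so 100% equals DMSO level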); conditions: S. cerevisiae LAP4-GFP strain, 3 h, at 10 µM, stronger effect = higher value, 100 means same as DMSO control
# Outline: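 Test system: GFP-fusion yeast strain / Amount: 0.2 OD600 cells / Buffer or medium: SC medium / Dosing: 10 µM single dose / Incubation: compound exposure 3 h at 30 °C, end-over-end rotation / Detection: HT flow cytometry, GFP fluorescence channel / Evaluation: median GFP fluorescence as percent of plate-mean DMSO wells / Control set: DMSO-only negative wells, rapamycin 400 ng/mL positive wells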
# [3] = TOR pathway reporter MEP2-GFP, retest of hits – S. cerevisiae, flow cytometry GFP, cherry picks, confirmation (AID 2272;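 active means GFP response above 150% of the DMSO control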;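 further: ratio of well signal to plate DMSO mean so 100% equals DMSO level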); conditions: S. cerevisiae MEP2-GFP strain, 3 h, at 10 µM, stronger effect = higher value
# [4] = yeast AGP1-GFP fluorescence change, single-dose – cell-based, flow cytometry, S. cerevisiae, cherry picks, confirmation (AID 2273);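 further: median GFP channel fluorescence over the whole cell population gate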; conditions: S. cerevisiae AGP1-GFP strain, 3 h, at 10 µM
# [5] = TOR pathway CIT2 reporter hit retest – S. cerevisiae, GFP fusion, cherry picks, mother/daughter gates, confirmation (AID 2274); conditions: S. cerevisiae CIT2-GFP strain, flow cytometry, 3 h, at 10 µM, stronger effect = higher value
# [6] = measured here: daughter cell gate
# [7] = measured here: mother cell gate
# [8] = measured here: daughter cell gate response
# [9] = measured here: mother cell gate response
SMILES,GFP response vs DMSO [1],"GFP response vs DMSO [1, 6]","GFP response vs DMSO [1, 7]",GFP response relative to DMSO [2],"GFP response relative to DMSO [2, 8]","GFP response relative to DMSO [2, 9]",GFP response vs DMSO [3],"GFP response, % of DMSO [4]","GFP response, % of DMSO [5]","GFP response, % of DMSO [5, 6]","GFP response, % of DMSO [5, 7]"
COCCN(CCOC)S(=O)(=O)c1ccc(C(=O)Nc2nnc(C3CC3)o2)cc1,101% (inactive),99.8%,101%,93.8% (inactive),94.1%,95.2%,100% (inactive),101% (inactive),106% (inactive),105%,106%
Cc1ccc(N2CC(C(=O)OCc3nnc(-c4ccccc4)o3)CC2=O)cc1 (centres undefined),100% (inactive),102%,101%,102% (inactive),104%,101%,106% (inactive),96.2% (inactive),104% (inactive),104%,103%
COC(=O)c1ccc(/C=N\NC(=O)c2ccc(C)cc2Cl)cc1,98.6% (inactive),98.9%,96.7%,95.4% (inactive),94.4%,95.1%,102% (inactive),96.4% (inactive),103% (inactive),105%,99.7%
O=C(CC1SC(=Nc2ccccc2F)N(CCN2CCOCC2)C1=O)Nc1ccc(F)cc1F (centres undefined),96.8% (inactive),97.4%,96.6%,95.4% (inactive),96%,94%,102% (inactive),97.8% (inactive),98.3% (inactive),99.1%,98.5%
Cc1cccc(OCCCSc2nc3ccc(C)cc3[nH]2)c1,92% (inactive),89.2%,92.2%,124% (inactive),115%,127%,94.7% (inactive),91.6% (inactive),79.9% (inactive),77.5%,82.1%
CC(C)c1nnc(NC(=O)c2nc(S(=O)(=O)Cc3ccc(F)cc3)ncc2Cl)s1,95.8% (inactive),96%,96.9%,101% (inactive),102%,99.5%,99.5% (inactive),102% (inactive),99.3% (inactive),100%,100%
O=C1/C(=C\c2ccc(O)c(O)c2)SC(=S)N1Cc1ccccc1,100% (inactive),99.1%,100%,116% (inactive),117%,116%,141% (inactive),97.2% (inactive),113% (inactive),119%,108%
COc1ccc(/C=N/Nc2nc(-c3cccnc3)nc3ccccc23)cc1OC,100% (inactive),99.3%,102%,129% (inactive),130%,129%,137% (inactive),104% (inactive),144% (inactive),143%,141%
CCCCC(=O)NNC(=S)NC(=O)c1ccc(C)cc1,116% (inactive),111%,111%,249% (active),204%,233%,134% (inactive),100% (inactive),119% (inactive),114%,110%
CCCc1ccc(C(=O)N2CCN(c3ccccc3OCC)CC2)cc1,99.1% (inactive),98.8%,99.2%,95.3% (inactive),93.6%,93.6%,97.5% (inactive),96.9% (inactive),96.4% (inactive),96.4%,94.5%
CCN(CC)CCCN(C(=O)c1ccc(Br)cc1)c1nc(-c2ccc(OC)cc2)cs1,96.5% (inactive),97.3%,96.9%,95.3% (inactive),99%,94.4%,101% (inactive),97.9% (inactive),95.8% (inactive),95.8%,98.2%
CSc1ccc(-c2cc(=O)c3ccccc3o2)cc1,92% (inactive),89.3%,92.5%,117% (inactive),110%,118%,95.2% (inactive),90.5% (inactive),84.7% (inactive),81.6%,84.8%
CCc1nnc(NC(=O)c2nc(S(=O)(=O)Cc3ccc(C)cc3)ncc2Cl)s1,98.2% (inactive),99.1%,98.6%,105% (inactive),105%,102%,102% (inactive),103% (inactive),101% (inactive),102%,99.1%
CCOc1cc(-c2noc(-c3cccnc3)n2)ccc1OC,95.8% (inactive),94.7%,95%,98.9% (inactive),99%,100%,103% (inactive),100% (inactive),106% (inactive),103%,106%
Cc1cc(/C=C2/SC(=S)N(c3cccc(Cl)c3)C2=O)c(C)n1-c1cccnc1,107% (inactive),106%,108%,133% (inactive),125%,136%,135% (inactive),110% (inactive),118% (inactive),117%,117%
CCOc1ccc(C(=O)/C=C/c2ccccc2C(F)(F)F)cc1,98.2% (inactive),96.9%,99%,97.9% (inactive),99.2%,96.1%,100% (inactive),99.1% (inactive),104% (inactive),105%,103%
O=C1c2cccc3cccc(c23)C(=O)N1c1cccnc1,100% (inactive),102%,101%,85% (inactive),86.4%,85.5%,98.3% (inactive),98.7% (inactive),99.7% (inactive),105%,98.5%

SMILES,GFP response vs DMSO [1],"GFP response vs DMSO [1, 6]","GFP response vs DMSO [1, 7]",GFP response relative to DMSO [2],"GFP response relative to DMSO [2, 8]","GFP response relative to DMSO [2, 9]",GFP response vs DMSO [3],"GFP response, % of DMSO [4]","GFP response, % of DMSO [5]","GFP response, % of DMSO [5, 6]","GFP response, % of DMSO [5, 7]"
NC(=O)c1ccccc1-c1nc(-c2ccccc2)no1,97.6% (inactive),96.1%,96.7%,101% (inactive),97.5%,102%,109% (inactive),102% (inactive),105% (inactive),101%,104%
CCCCCCCCn1c(=O)c(C(=O)OCC)c(O)c2ccccc21,98.4% (inactive),99.4%,99.4%,92.8% (inactive),92.8%,92.9%,100% (inactive),99.3% (inactive),101% (inactive),101%,101%
COc1ccc(N2CCN(C(=O)CCc3nnc4ccc(N5CCCC5)nn34)CC2)cc1,101% (inactive),99.2%,101%,96.2% (inactive),98.7%,97.2%,100% (inactive),97.8% (inactive),104% (inactive),101%,104%
Cc1ccc(C(=O)c2c3ccccc3[n+]([O-])n2CCC(=O)O)cc1,66.2% (inactive),70.6%,63.3%,102% (inactive),101%,105%,104% (inactive),105% (inactive),99.3% (inactive),96.4%,99.1%
Cc1ccc(/C=C/C(=O)c2ccc(C)cc2)cc1,97.2% (inactive),96.2%,99.3%,98.8% (inactive),99.3%,96.5%,99.5% (inactive),98.2% (inactive),102% (inactive),102%,103%
O=C1C=C(c2ccccc2)C(=O)N1Nc1ccccc1,77.5% (inactive),88.3%,64.5%,124% (inactive),96%,113%,102% (inactive),78.4% (inactive),92.6% (inactive),95.4%,78.3%
COc1cc(/C=C2\N=C(c3ccccc3)OC2=O)ccc1OC(C)=O,94.9% (inactive),93.5%,96.3%,101% (inactive),98.2%,102%,112% (inactive),107% (inactive),113% (inactive),111%,113%
COc1cccc(N=Cc2nc(-c3ccccc3)oc2OC(C)=O)c1,97.4% (inactive),96.1%,98.7%,108% (inactive),101%,113%,87.8% (inactive),87.5% (inactive),95.5% (inactive),95.4%,95%
O=[N+]([O-])c1cc(CN2CCN(c3ccccc3)CC2)c(O)c2ncccc12,76.4% (inactive),108%,59.5%,161% (active),138%,165%,114% (inactive),78.8% (inactive),97.3% (inactive),106%,88.2%
Cc1ccc(S(=O)(=O)N2CCCC2C(=O)OCc2ccco2)cc1 (centres undefined),103% (inactive),103%,103%,89% (inactive),92.5%,92.1%,107% (inactive),97.6% (inactive),112% (inactive),111%,112%
COc1ccc2cc(-c3cc(C(=O)O)c4ccccc4n3)ccc2c1,98.6% (inactive),95.9%,98.2%,99.8% (inactive),100%,101%,107% (inactive),96.5% (inactive),145% (inactive),128%,152%
O=C1c2ccsc2SCCN1Cc1ccccc1,93.8% (inactive),92.9%,94.8%,112% (inactive),109%,114%,94.1% (inactive),101% (inactive),92.6% (inactive),91.7%,90.2%
O=C(Nc1cc(Sc2ccccn2)cc([N+](=O)[O-])c1)c1ccc(Cl)cc1,99% (inactive),99.6%,99.2%,99.2% (inactive),101%,97.2%,100% (inactive),97.4% (inactive),101% (inactive),101%,99.7%
Cn1c(=O)c2ccccc2n(Cc2cccc(F)c2)c1=O,97.6% (inactive),97.8%,97.3%,104% (inactive),101%,105%,103% (inactive),101% (inactive),94.4% (inactive),95.8%,93.8%
CC(=O)c1ccc2c3c(cccc13)C(=O)N(c1c(C)nn(C)c1C)C2=O,100% (inactive),100%,101%,97.7% (inactive),97.9%,97.5%,102% (inactive),100% (inactive),96.4% (inactive),98.3%,96.8%
COc1ccc(OCC(O)CNC(=O)/C=C/c2cccc([N+](=O)[O-])c2)cc1 (centres undefined),100% (inactive),100%,100%,104% (inactive),102%,104%,101% (inactive),107% (inactive),103% (inactive),103%,104%
Cc1ccc2[nH]c(C)c(/C=C/c3cc[n+](C)cc3)c2c1,118% (inactive),120%,117%,198% (active),210%,190%,268% (active),122% (inactive),223% (active),241%,211%
